Starred links: 1 amine or outer side, 2 acyl side, 3 side chain; linkers in the order of their positions; H or OH if unused. Non-standard residues stand in square brackets, D forms with d. Residues, ends and D or L forms follow the SMILES beside them. X25 = C/N=C(/NCCCC[C@H](N[*:1])C(=O)[*:2])N(C)C; X14 = CCN(CC)C(=N)NCCCC[C@H](N[*:1])C(=O)[*:2]; X16 = CC(C)CNC(=N)NCCC[C@H](N[*:1])C(=O)[*:2]; X18 = C/N=C(/NCC[C@H](N[*:1])C(=O)[*:2])N(C)C; X24 = N=C(NCCCC[C@H](N[*:1])C(=O)[*:2])N1CCC1; X17 = CC(C)CNC(=N)NCC[C@H](N[*:1])C(=O)[*:2]; X19 = C/N=C(\NC)NCCCC[C@H](N[*:1])C(=O)[*:2]; X21 = CCN(C)C(=N)NCCC[C@H](N[*:1])C(=O)[*:2]; X13 = C/N=C(\NC)NCC[C@H](N[*:1])C(=O)[*:2]; X20 = CCNC(=N)NCCCC[C@H](N[*:1])C(=O)[*:2]; X23 = CN(C)C(=N)NCC[C@H](N[*:1])C(=O)[*:2]; X22 = CCCNC(=N)NCC[C@H](N[*:1])C(=O)[*:2]; X15 = CCNC(=N)NCC[C@H](N[*:1])C(=O)[*:2]; Arg(Me) = CNC(=N)NCCC[C@H](N)C(=O)O; hArg = N=C(N)NCCCC[C@H](N)C(=O)O
Key:
[1] = target: T1, Pyroglutamylated RF-amide peptide receptor (Homo sapiens, UniProt Q96P65); experiment: Agonist activity at human QRFPR expressed in CHO cells co-expressing Galpha16 assessed as increase Ca2+ mobilization after 3 mins by Fluo-4 AM-based scanning fluorometery; assay type: functional, cell-based
T1 sequence (Q96P65 whole entry): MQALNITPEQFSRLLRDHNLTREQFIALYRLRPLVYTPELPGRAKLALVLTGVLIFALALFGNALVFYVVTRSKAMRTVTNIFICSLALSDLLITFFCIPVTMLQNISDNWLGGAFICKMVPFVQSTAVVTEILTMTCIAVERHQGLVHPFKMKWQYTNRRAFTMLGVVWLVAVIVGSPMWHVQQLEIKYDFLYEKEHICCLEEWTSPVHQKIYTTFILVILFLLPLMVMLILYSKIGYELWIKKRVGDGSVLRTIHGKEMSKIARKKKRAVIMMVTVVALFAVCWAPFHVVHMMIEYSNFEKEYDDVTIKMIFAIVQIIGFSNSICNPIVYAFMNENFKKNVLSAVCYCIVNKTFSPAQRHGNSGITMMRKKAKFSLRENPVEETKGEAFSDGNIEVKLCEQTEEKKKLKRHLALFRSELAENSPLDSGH
Method in brief: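 CHO-Gα16 cells stably expressing human QRFPR, seeded at 40,000 cells/well 24 h ahead. Loaded 1 h with 2 µM Fluo-4 AM plus 0.01% pluronic acid, washed, then 30 min in HBSS with 2.5 mM probenecid and 5 mM HEPES. Compounds added at final 10^-11 to 10^-5 M; fluorescence recorded 3 min on a scanning fluorometer. EC50 from sigmoidal variable-slope fits, ≥3 experiments in triplicate.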

[2] = target: T1, Pyroglutamylated RF-amide peptide receptor; experiment: Antagonist activity at human QRFPR expressed in CHO cells co-expressing Galpha16 assessed as inhibition of 26RFa-induced Ca2+ mobilization preincubated for 15 mins followed by agonist addition measured after 3 mins by Fluo-4 AM-based scanning fluorometery; assay type: functional, cell-based
Method in brief: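 CHO-Gα16-hQRFPR cells loaded 1 h with 2 µM Fluo-4 AM, then incubated 15 min with graded compound. A 10^-7 M final 26RFa pulse was given during recording. Background subtracted, baseline normalized to 100%, peak fluorescence taken per concentration. IC50 from sigmoidal variable-slope fits, ≥3 experiments in triplicate. Maximal effect at 10^-4 M expressed as % inhibition of the 26RFa (10^-7 M) response.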

EC50 [1] [µM] | IC50 [2] [µM] | Compound
> 100 | > 100 | C/N=C(\NC)NCC[C@H](NC(=O)[C@H](Cc1ccccc1)NC(=O)[C@H](CO)NC(=O)[C@H](Cc1ccccc1)NC(=O)CNC(=O)CN)C(=O)N[C@@H](Cc1ccccc1)C(N)=O (H-GGFSF[X13]F-NH2)
> 100 | > 100 | CCNC(=N)NCC[C@H](NC(=O)[C@H](Cc1ccccc1)NC(=O)[C@H](CO)NC(=O)[C@H](Cc1ccccc1)NC(=O)CNC(=O)CN)C(=O)N[C@@H](Cc1ccccc1)C(N)=O (H-GGFSF[X15]F-NH2)
> 100 | > 100 | CC(C)CNC(=N)NCC[C@H](NC(=O)[C@H](Cc1ccccc1)NC(=O)[C@H](CO)NC(=O)[C@H](Cc1ccccc1)NC(=O)CNC(=O)CN)C(=O)N[C@@H](Cc1ccccc1)C(N)=O (H-GGFSF[X17]F-NH2)
> 100 | > 100 | C/N=C(/NCC[C@H](NC(=O)[C@H](Cc1ccccc1)NC(=O)[C@H](CO)NC(=O)[C@H](Cc1ccccc1)NC(=O)CNC(=O)CN)C(=O)N[C@@H](Cc1ccccc1)C(N)=O)N(C)C (H-GGFSF[X18]F-NH2)
> 100 | > 100 | C/N=C(\NC)NCCCC[C@H](NC(=O)[C@H](Cc1ccccc1)NC(=O)[C@H](CO)NC(=O)[C@H](Cc1ccccc1)NC(=O)CNC(=O)CN)C(=O)N[C@@H](Cc1ccccc1)C(N)=O (H-GGFSF[X19]F-NH2)
> 100 | > 100 | CCN(C)C(=N)NCCC[C@H](NC(=O)[C@H](Cc1ccccc1)NC(=O)[C@H](CO)NC(=O)[C@H](Cc1ccccc1)NC(=O)CNC(=O)CN)C(=O)N[C@@H](Cc1ccccc1)C(N)=O (H-GGFSF[X21]F-NH2)
> 100 | > 100 | CCCNC(=N)NCC[C@H](NC(=O)[C@H](Cc1ccccc1)NC(=O)[C@H](CO)NC(=O)[C@H](Cc1ccccc1)NC(=O)CNC(=O)CN)C(=O)N[C@@H](Cc1ccccc1)C(N)=O (H-GGFSF[X22]F-NH2)
> 100 | > 100 | CN(C)C(=N)NCC[C@H](NC(=O)[C@H](Cc1ccccc1)NC(=O)[C@H](CO)NC(=O)[C@H](Cc1ccccc1)NC(=O)CNC(=O)CN)C(=O)N[C@@H](Cc1ccccc1)C(N)=O (H-GGFSF[X23]F-NH2)
> 100 | > 100 | C/N=C(/NCCCC[C@H](NC(=O)[C@H](Cc1ccccc1)NC(=O)[C@H](CO)NC(=O)[C@H](Cc1ccccc1)NC(=O)CNC(=O)CN)C(=O)N[C@@H](Cc1ccccc1)C(N)=O)N(C)C (H-GGFSF[X25]F-NH2)

More lines, now with the values behind:

Compound | EC50 [1] [µM] | IC50 [2] [µM]
CCN(CC)C(=N)NCCCC[C@H](NC(=O)[C@H](Cc1ccccc1)NC(=O)[C@H](CO)NC(=O)[C@H](Cc1ccccc1)NC(=O)CNC(=O)CN)C(=O)N[C@@H](Cc1ccccc1)C(N)=O (H-GGFSF[X14]F-NH2) | > 100 | > 100
CC(C)CNC(=N)NCCC[C@H](NC(=O)[C@H](Cc1ccccc1)NC(=O)[C@H](CO)NC(=O)[C@H](Cc1ccccc1)NC(=O)CNC(=O)CN)C(=O)N[C@@H](Cc1ccccc1)C(N)=O (H-GGFSF[X16]F-NH2) | 1.5 | –
CCNC(=N)NCCCC[C@H](NC(=O)[C@H](Cc1ccccc1)NC(=O)[C@H](CO)NC(=O)[C@H](Cc1ccccc1)NC(=O)CNC(=O)CN)C(=O)N[C@@H](Cc1ccccc1)C(N)=O (H-GGFSF[X20]F-NH2) | > 100 | > 100
N=C(NCCCC[C@H](NC(=O)[C@H](Cc1ccccc1)NC(=O)[C@H](CO)NC(=O)[C@H](Cc1ccccc1)NC(=O)CNC(=O)CN)C(=O)N[C@@H](Cc1ccccc1)C(N)=O)N1CCC1 (H-GGFSF[X24]F-NH2) | > 100 | > 100
N=C(N)NCCCC[C@H](NC(=O)[C@H](Cc1ccccc1)NC(=O)[C@H](CO)NC(=O)[C@H](Cc1ccccc1)NC(=O)CNC(=O)CN)C(=O)N[C@@H](Cc1ccccc1)C(N)=O (H-GGFSF[hArg]F-NH2) | 1.91 | –
CNC(=N)NCCC[C@H](NC(=O)[C@H](Cc1ccccc1)NC(=O)[C@H](CO)NC(=O)[C@H](Cc1ccccc1)NC(=O)CNC(=O)CNC(=O)[C@H](CCCCN)NC(=O)[C@H](CCCCN)NC(=O)[C@H](CCCNC(=N)N)NC(=O)[C@H](CO)NC(=O)[C@H](Cc1ccc(O)cc1)NC(=O)CNC(=O)[C@H](CC(N)=O)NC(=O)[C@H](CC(C)C)NC(=O)[C@H](CCC(=O)O)NC(=O)[C@H](CCC(=O)O)NC(=O)[C@H](C)NC(=O)[C@H](CC(C)C)NC(=O)[C@H](CC(N)=O)NC(=O)CNC(=O)[C@H](CC(C)C)NC(=O)[C@@H]1CCCN1C(=O)CNC(=O)[C@H](CO)NC(=O)[C@@H](N)[C@@H](C)O)C(=O)N[C@@H](Cc1ccccc1)C(N)=O (H-TSGPLGNLAEELNGYSRKKGGFSF[Arg(Me)]F-NH2) | 0.0069 | –
H-GGFSFRF-NH2 | 1.64 | –
